In general, IC50 refers to the concentration that gives 50% inhibition. A high value points to weaker potency in that assay.

The nature of series [1]: Toxicity in brine shrimp at 100 ug/mL. Format: organism-based. The following applies: artemia, in vivo; read-out: Activity.
A further series relates to HeLa S3. Briefly: (§1) Cytotoxicity against human HeLaS3 cells after 72 hrs by WST1 assay. In kind it is functional, cell-based. In short, it runs like this: (§2)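 HeLa S3 cells seeded at 500 cells/well in minimum essential medium and cultured overnight. Compounds then added at final concentrations of 0.1, 1, 10 and 100 µM and incubated 72 h. WST-1 (Cell Counting Kit) added per manufacturer's protocol, followed by a further 2 h incubation. Absorbance read at 450 nm.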
(Formazan colour is commonly taken as a measure of viable cells.)

Series [2] is described as follows: as §1. The following applies: HeLa S3, 72 h. Format: functional, cell-based. In short, it runs like this: as §2

Calls of active or inactive are those of the source. The rule behind the calls is not given here.

As for `COC(=O)C[C@@H]1[C@]2(C)C3=C(C)[C@H](c4ccoc4)C[C@H]3O[C@@H]2[C@H](OC(C)=O)[C@H]2[C@](C)(C=O)[C@H](O)C[C@H](OC(=O)/C=C/c3ccccc3)[C@]12C`, the mortality at 100 ug/mL in series [1] was determined as 100%. The outcome in the series on HeLa S3 was inactive. The like results for `COC(=O)C[C@@H]1[C@]2(C)C3=C(C)[C@H](c4ccoc4)C[C@H]3O[C@@H]2[C@H](OC(C)=O)[C@H]2[C@](C)(C=O)[C@H](O)C[C@H](OC(=O)c3ccccc3)[C@]12C` were, in that order, 100% and “inactive”. The like results for `C/C=C(\C)C(=O)O[C@H]1C[C@@H](O)[C@@](C)(C=O)[C@@H]2[C@@H](OC(C)=O)[C@H]3O[C@@H]4C[C@@H](c5ccoc5)C(C)=C4[C@@]3(C)[C@@H](CC(=O)OC)[C@@]12C` [OHCHINOLAL] were, in that order, 100% and “inactive”. In the case of `C/C=C(\C)C(=O)O[C@H]1C[C@@H](OC(C)=O)[C@@]2(C)CO[C@H]3[C@@H](OC(=O)c4ccccc4)[C@@]4(C)C5=C(C)[C@H](c6ccoc6)C[C@@H]5OC(=O)C[C@@H]4[C@]1(C)[C@@H]32` [1-O-DEACETYL-1-O-TIGLOYLOHCHINOLIDE A], in series [1], the mortality at 100 ug/mL stood at 100%. For the same compound, in series [2], the IC50 came out at 29.7 µM. As to `O=c1[nH]cc(F)c(=O)[nH]1` [FLUOROURACIL], 5.4 µM corresponded to half-maximal inhibition in series [2] (IC50). `C/C=C(\C)C(=O)O[C@@H]1[C@@H]2OC[C@]3(C)[C@H](OC(C)=O)C[C@H](O)[C@@](C)([C@@H]23)[C@H]2CC(=O)O[C@H]3C[C@@H](c4ccoc4)C(C)=C3[C@]12C` [1-O-DEACETYLOHCHINOLIDE B]: the mortality at 100 ug/mL in series [1] is 100%. Moreover, the IC50 in series [2] was 0.1 µM. Consider `CC(=O)O[C@@H]1C[C@H](O)[C@@]2(C)[C@H]3[C@@H](OC[C@]13C)[C@@H](OC(=O)c1ccccc1)[C@@]1(C)C3=C(C)[C@H](c4ccoc4)C[C@@H]3OC(=O)C[C@@H]12` [1-O-DEACETYLOHCHINOLIDE A], for which the mortality at 100 ug/mL in series [1] came out at 100%. Moreover, the IC50 in series [2] was found to be 2.4 µM.

As to `CC(=O)O[C@H]1C[C@@H](OC(C)=O)[C@@]2(C)CO[C@H]3[C@@H](OC(=O)c4ccccc4)[C@@]4(C)C5=C(C)[C@H](c6ccoc6)C[C@@H]5OC(=O)C[C@@H]4[C@]1(C)[C@@H]32` [OHCHNOLIDE A], the mortality at 100 ug/mL in series [1] was found to be 100%. Further, the result in the series on HeLa S3 was inactive. With `C/C=C(\C)C(=O)O[C@@H]1[C@@H]2OC[C@]3(C)[C@H](OC(C)=O)C[C@H](OC(C)=O)[C@@](C)([C@@H]23)[C@H]2CC(=O)O[C@H]3C[C@@H](c4ccoc4)C(C)=C3[C@]12C` [OHCHNOLIDE B], the mortality at 100 ug/mL in series [1] came out at 100%. Besides, the IC50 in series [2] came out at 40.5 µM. The like results for `C/C=C(\C)C(=O)O[C@@H]1[C@@H]2OC[C@]3(C)[C@H](OC(C)=O)C[C@H](OC(=O)/C(C)=C/C)[C@@](C)([C@@H]23)[C@H]2CC(=O)O[C@H]3C[C@@H](c4ccoc4)C(C)=C3[C@]12C` [1-O-DEACETYL-1-O-TIGLOYLOHCHINOLIDE B] were, in that order, 100% and 33.8 µM.

For `C/C=C(\C)C(=O)O[C@@H]1[C@@H]2OC[C@]3(C)[C@H](OC(C)=O)C[C@H](OC(=O)c4ccccc4)[C@@](C)([C@@H]23)[C@H]2CC(=O)O[C@H]3C[C@@H](c4ccoc4)C(C)=C3[C@]12C` [1-O-DEACETYL-1-O-BENZOYLOHCHINOLIDE B], in series [1], the mortality at 100 ug/mL worked out at 100%. For the same compound, in series [2], inhibition was half-maximal at 33 µM (IC50).

For the origin of these results see ChEMBL document CHEMBL1148898, “New ring C-seco limonoids from Brazilian Melia azedarach and their cytotoxic activity” (J Nat Prod, 2004).
